# According to PubChem BioAssay:
# The source made the active and inactive calls.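 The calls were made as follows, unless noted: active = inhibition above 20% together with a positive visual image hit; inconclusive = visual image hit but inhibition not above 20%; inactive = no visual image hit.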
# Assays:
# [1] = inhibitors of TNFa-induced NFkB p65 translocation, primary screen, imaging, HUVEC, MLSMR starter and 10KST1 sets (AID 438); details: HUVEC TNFa-induced p65 nuclear translocation; cell count: measured here: nuclei count (cytotoxicity indicator), at 2.08 µM; inhibition: at 2 µM, stronger effect = higher value, 0% TNFa-plus-vehicle, 100% no-TNFa wells;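 also: compound added about 3h40 before a 20 min TNFalpha stimulation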;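 as to inhibition: signal is the nuclear over cytoplasmic p65 intensity ratio per well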
# [2] = inhibitors of mutant huntingtin aggregation, primary screen, imaging, exon1htt(103Q)mCFP cells, high-content imaging (AID 483;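 active = visual image review flags a hit and inhibition of aggregation exceeds 20%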;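 also: compound exposure lasted 3 days before fixation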;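 as to nuclei count: percent of the per-plate median nuclei count of sample wells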); details: exon1htt(103Q)mCFP cell line, aggregate imaging, at 2 µM; inhibition of aggregation: stronger effect = higher value; nuclei count: measured here: cell count, toxicity
# [3] = inhibitors of E-selectin induction by TNFa, primary screen, imaging, HUVEC, immunofluorescence, MLSMR starter and 10KST1 sets (AID 487;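 active = visually confirmed hit in the image check and inhibition above 20%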;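 as to inhibition: signal is fraction of cell area covered by stained E-selectin grains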;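 as to nuclei count: 100% = median nuclei count of all wells on the same plate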); details: HUVEC TNFalpha-induced E-selectin immunofluorescence imaging, at 2 µM; inhibition: stronger effect = higher value; nuclei count: measured here: cell number, toxicity
# [4] = biological target: Voltage-gated potassium channel subunit beta-2 (Rattus norvegicus) (UniProt P62483); assay: KvBeta enzyme negative modulators, primary screen, biochemical, NADPH fluorescence (AID 622;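 active = fluorescence slope higher than the sample average by over 3 SD, cut at about -0.22 in these data, passing the limit was not always enough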;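 also: slope of raw intensity against log time taken from 70 to 1610 s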); details: recombinant KvBeta, 4-cyanobenzaldehyde reduction, at 10 µM, stronger effect = higher value
# Sequence of Voltage-gated potassium channel subunit beta-2 (Rattus norvegicus) (P62483 whole entry, looked up): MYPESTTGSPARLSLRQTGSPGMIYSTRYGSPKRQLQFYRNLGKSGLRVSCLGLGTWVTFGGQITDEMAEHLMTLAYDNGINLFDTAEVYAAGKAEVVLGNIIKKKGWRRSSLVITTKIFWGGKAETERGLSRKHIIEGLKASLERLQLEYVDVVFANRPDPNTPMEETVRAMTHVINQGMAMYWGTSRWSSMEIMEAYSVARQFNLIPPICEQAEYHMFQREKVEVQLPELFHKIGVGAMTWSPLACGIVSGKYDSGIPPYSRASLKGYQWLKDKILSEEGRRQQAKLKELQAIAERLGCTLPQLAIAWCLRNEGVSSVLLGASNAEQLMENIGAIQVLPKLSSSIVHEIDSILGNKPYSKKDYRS
# [5] = biological target: Voltage-gated potassium channel subunit beta-2 (Rattus norvegicus) (UniProt P62483); assay: KvBeta positive modulators, primary screen, biochemical, NADPH fluorescence (AID 623;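 active = NADPH fluorescence slope more negative than the mean of all samples by about 3 SD, 99.7% confidence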;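 also: fluorescence intensity change per second fitted from 20 to 320 s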); details: Recombinant KvBeta, NADPH fluorescence decrease slope, 10 min; at 10 µM; stronger effect = lower value
# [6] = biological target: Muscarinic acetylcholine receptor M4 (Homo sapiens) (UniProt P08173); assay: compounds altering M4/GIRK thallium flux, either direction, primary screen, M4 allosteric agonist project, cell-based, HEK293 M4/GIRK, BTC-AM (AID 625;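 active = fluorescence slope after compound addition differing from the mean of all tested samples at 99.7% confidence, mostly higher but some lower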;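 also: thallium influx through GIRK channels coupled to M4 in HEK293 cells with BTC-AM dye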); details: at 10 µM, actives lie on both sides
# Sequence of Muscarinic acetylcholine receptor M4 (Homo sapiens) (P08173 whole entry, looked up): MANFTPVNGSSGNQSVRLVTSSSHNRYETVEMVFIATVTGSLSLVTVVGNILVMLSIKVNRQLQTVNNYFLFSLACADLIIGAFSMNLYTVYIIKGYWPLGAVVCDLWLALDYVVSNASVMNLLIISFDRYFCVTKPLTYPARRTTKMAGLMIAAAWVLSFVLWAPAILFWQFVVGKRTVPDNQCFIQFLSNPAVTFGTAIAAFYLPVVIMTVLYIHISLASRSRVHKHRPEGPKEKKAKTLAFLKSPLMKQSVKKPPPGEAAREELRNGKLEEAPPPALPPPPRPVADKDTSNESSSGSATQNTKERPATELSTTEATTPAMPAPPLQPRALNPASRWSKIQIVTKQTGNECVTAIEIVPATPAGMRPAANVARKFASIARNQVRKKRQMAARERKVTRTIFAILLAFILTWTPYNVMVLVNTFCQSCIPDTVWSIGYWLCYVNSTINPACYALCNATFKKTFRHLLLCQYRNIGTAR
# Summary of the method: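 Material: M4/GIRK1/GIRK2 stable HEK293 cell line. Medium: pH 7.3 thallium assay buffer. Dosing: single compound concentration, 10 µM final. Schedule: 1 h dye loading, 2 min kinetic read. Measured by: kinetic fluorescence with BTC-AM dye. Read-out: post-addition slope, 15–24 s, of baseline-normalized fluorescence. Benchmarks: carbachol and DMSO controls.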
# [7] = inhibitors of Sendai virus-induced IRF3 signaling, primary screen, TLR/RLR signaling modifier project, cell-based, Sendai virus stimulus, luciferase, 10K MLSCN set (AID 602276;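 active = inhibition at or above 50% at 10 µM; inactive = inhibition below 50%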;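 also: firefly luciferase from ISG56 promoter only with Renilla not read in this screen; 0% = Sendai virus plus DMSO and 100% = medium plus DMSO without virus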); details: HEK293 RL24 IRF3 luciferase reporter, at 10 µM, stronger effect = higher value
# [8] = inhibitors of poly I:C-induced TLR3 signaling, primary screen, cell-based, poly I:C stimulus, luciferase, 10K MLSCN set (AID 602277;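 active = inhibition of the reporter signal at or above 50%; inactive = inhibition below 50%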); details: HEK293-TLR3 RL24 IRF3 luciferase reporter, at 10 µM, stronger effect = higher value
Structure (SMILES),cell count [1],inhibition [1],inhibition of aggregation [2],nuclei count [2] [%],inhibition [3],nuclei count [3] [%],fluorescence slope [4],NADPH fluorescence slope [5],fluorescence slope [6],inhibition [7],inhibition [8]
CCOC(=O)c1cccc(NC(=O)Cn2cnc3c2c(=O)n(C)c(=O)n3C)c1,467,10.1% (inactive),2.8% (inactive),123,2.2% (inactive),114,-0.261 (inactive),-7e-06 (inactive),0.00582 (inactive),-6.03% (inactive),-6.74% (inactive)
CCNC(=O)CC1C(=O)N(c2ccc(F)cc2)C(=O)N1CCC(C)C (stereo not drawn),357,-10.8% (inactive),17.4% (inactive),92.3,-21.1% (inactive),106,-0.525 (inactive),-5.9e-06 (inactive),0.00457 (inactive),4.4% (inactive),15.9% (inactive)
O=S(=O)(NCC(O)COCc1ccco1)c1cccs1 (stereo not drawn),297,8% (inactive),-14.1% (inactive),108,1.6% (inactive),97.5,-0.587 (inactive),-3.7e-05 (inactive),0.00581 (inactive),2.99% (inactive),8.32% (inactive)
COC(=O)Nc1ccc(S(=O)(=O)N(C)CC(F)(F)C(F)F)cc1,642,-11.1% (inactive),-5.6% (inactive),114,-57.5% (inactive),86.7,-0.568 (inactive),3.2e-05 (inactive),0.00406 (inactive),12% (inactive),13.7% (inactive)
COCCCNC(=O)CC(NS(=O)(=O)c1ccc(Cl)cc1)c1ccco1 (stereo not drawn),402,0.3% (inactive),-20.4% (inactive),112,-62.8% (inactive),121,-0.541 (inactive),-4.5e-05 (inactive),0.00644 (inactive),11.7% (inactive),20.4% (inactive)
CC(=O)c1cccc(NC(=O)N2CCCC2C(=O)NCc2ccc(C)cc2)c1 (stereo not drawn),537,-4.9% (inactive),6.2% (inactive),102,-6.3% (inactive),120,-0.216 (inactive),-5.5e-06 (inactive),0.00664 (inactive),14.1% (inactive),23.1% (inactive)
Cc1ccc2[nH]c(=O)c(CN(CCc3ccccc3)Cc3nnnn3CC3CCCO3)cc2c1 (stereo not drawn),676,-10.2% (inactive),0.9% (inactive),105,75.6% (active),112,-0.498 (inactive),-7e-06 (inactive),0.00636 (inactive),-7.83% (inactive),-6.03% (inactive)
CCOC(=O)c1sc(C)c2c(=O)n(CC)nnc12,304,0.8% (inactive),-14.4% (inactive),102,-56% (inactive),109,-0.523 (inactive),-2.3e-06 (inactive),0.00361 (inactive),6.72% (inactive),4.72% (inactive)
COc1ccc(N(CC(=O)N2CCN(Cc3ccc4c(c3)OCO4)CC2)S(C)(=O)=O)cc1OC,359,5% (inactive),2.1% (inactive),120,-52.6% (inactive),112,-0.538 (inactive),-1.7e-05 (inactive),0.00506 (inactive),21.2% (inactive),20.2% (inactive)
COc1ccc(OC)c(NC(=O)Cc2coc3ccc(C)cc23)c1,451,3.5% (inactive),3.9% (inactive),97.1,46.7% (inactive),90.5,-0.468 (inactive),-3.1e-05 (inactive),0.0049 (inactive),13.3% (inactive),16.6% (inactive)
COc1cccc(-n2c(C)nc3c(cnn3-c3ccc(C)cc3)c2=O)c1,684,-5% (inactive),2.3% (inactive),111,-67.2% (inactive),118,-0.577 (inactive),2.9e-06 (inactive),0.00597 (inactive),-34.8% (inactive),-67.9% (inactive)
Cc1ncoc1C(=O)Nc1cccc(Cl)c1C,540,-14.2% (inactive),52.7% (active),56.4,-38.5% (inactive),116,-0.302 (inactive),8.7e-06 (inactive),0.00599 (inactive),-22.6% (inactive),-46.1% (inactive)
CC(C)(C)NC(=O)Nc1ccccc1C(N)=O,657,1.6% (inactive),-14.8% (inactive),108,-34.5% (inactive),107,-0.539 (inactive),-8e-06 (inactive),0.0058 (inactive),3.23% (inactive),-20.8% (inactive)
Cc1cc2ncc(C(=O)Nc3ccccc3)c(C)n2n1,376,4.2% (inactive),-9.1% (inactive),101,27.5% (inactive),93.8,-0.54 (inactive),-1.5e-05 (inactive),0.00501 (inactive),1.55% (inactive),-14.2% (inactive)
N/C(Cn1nnc(-c2ccccc2)n1)=N\O,707,5.4% (inactive),-14.8% (inactive),108,12.5% (inactive),114,-0.463 (inactive),2.3e-05 (inactive),0.00645 (inactive),-16.8% (inactive),89.1% (active)
CCc1nnc(NC(=O)CSc2nnc(Cc3ccccc3)n2-c2ccc(OC)cc2)s1,680,-13.4% (inactive),0.3% (inactive),102,52.3% (inactive),105,-0.45 (inactive),-5.9e-05 (inactive),0.00454 (inactive),10.9% (inactive),12% (inactive)
Cn1c(=O)c(NC(=O)c2ccccc2)c2n(c1=S)CCCCC2,359,-5.7% (inactive),13.7% (inactive),95.3,-17% (inactive),107,-0.57 (inactive),-1.1e-05 (inactive),0.00647 (inactive),16.3% (inactive),20% (inactive)
CC(C)CCNC(=O)NC(=O)CSc1nnc(-c2ccccc2F)n1N,572,0.4% (inactive),-5.6% (inactive),104,-223% (inactive),178,-0.517 (inactive),9.8e-05 (inactive),0.00509 (inactive),-9.04% (inactive),-3.83% (inactive)
COc1ccc(-c2cn3cc(C)ccc3n2)cc1OC,442,-10.5% (inactive),-3.3% (inactive),103,-4.7% (inactive),109,-0.357 (inactive),-3e-05 (inactive),0.00466 (inactive),29.4% (inactive),-10.4% (inactive)
CCOc1ccc(OCc2cccc(C(=O)O)c2)cc1,600,3.8% (inactive),-11.5% (inactive),112,-68% (inactive),116,-0.551 (inactive),-2.8e-05 (inactive),0.00598 (inactive),-46.2% (inactive),-87.1% (inactive)
CCN1CCN(C(=O)c2ccc3c(=O)n(C4CCCC4)c(=S)[nH]c3c2)CC1,507,-4.3% (inactive),8.5% (inactive),82.3,-19.6% (inactive),111,-0.517 (inactive),6.6e-05 (inactive),0.00572 (inactive),-15.8% (inactive),-6.81% (inactive)
C=C(c1ccc(O)cc1)c1ccc(O)cc1,447,-0.5% (inactive),-1.6% (inactive),123,-75% (inactive),205,-0.37 (inactive),1.7e-05 (inactive),0.00598 (inactive),13.9% (inactive),16.6% (inactive)
CS(=O)(=O)N(CC(=O)NCc1ccccn1)c1ccc2c(c1)OCCO2,755,-7.5% (inactive),13% (inactive),101,26% (inactive),78.9,-0.515 (inactive),-4.7e-06 (inactive),0.00626 (inactive),14.9% (inactive),15.8% (inactive)
CC(C)(C)NC(=O)Cn1nnc(-c2cccs2)n1,238,6.4% (inactive),23.3% (inactive),99,-3.4% (inactive),85.2,-0.508 (inactive),-1.3e-05 (inactive),0.00413 (inactive),1.59% (inactive),-13% (inactive)
O=C(NC(NC1CCS(=O)(=O)C1)C(=O)c1cccs1)c1ccccc1 (stereo not drawn),269,3.9% (inactive),0.8% (inactive),101,12.8% (inactive),96.3,-0.572 (inactive),-2.1e-05 (inactive),0.00591 (inactive),7.41% (inactive),18.4% (inactive)
Cc1cccc(C)c1OCC(=O)Nc1cccc(NC(=O)c2ccco2)c1,464,-9.5% (inactive),23.3% (inactive),87.7,-10.3% (inactive),96.3,-0.447 (inactive),5.1e-06 (inactive),0.00569 (inactive),13.3% (inactive),9.13% (inactive)
Cc1nc(SCC(=O)c2c[nH]c3ccccc23)n[nH]1,339,-6.5% (inactive),-7.8% (inactive),103,-81.8% (inactive),76.3,-0.472 (inactive),-6.1e-05 (inactive),0.00544 (inactive),17.1% (inactive),14.3% (inactive)
O=C(CCNC(=O)Cn1ccc2ccccc2c1=O)NCCN1CCN(c2ccccc2F)CC1,335,-5.7% (inactive),-19.4% (inactive),104,1.6% (inactive),104,-0.528 (inactive),3.6e-05 (inactive),0.00558 (inactive),12.1% (inactive),14.1% (inactive)
